Tested on: not listed separately
Experiment: Inhibition of Rho/MRTF/SRF pathway (unknown origin) expressed in HEK293T cells assessed as reduction in Galpha12-stimulated MRTF-selective SRE.L promoter-driven luciferase activity after overnight incubation by luminescence assay
Assay type: cell-based, Homo sapiens
Settings: not given
Method in brief: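 Signal was stimulated with Gα12 and luciferase activity was read. IC50 in μM is the mean of n ≥ 3.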

SMILES	IC50 [µM]
CN(C(=O)C1CCCN(C(=O)c2cccc(-c3ccco3)c2)C1)c1ccc(Cl)cc1 (centres undefined)	8.6
O=C(Nc1ccc(Cl)cc1)C1CCCN(C(=O)c2cc(-c3ccco3)[nH]n2)C1 (centres undefined)	5.3
CN(C)C1CC(C(=O)Nc2ccc(Cl)cc2)CN(C(=O)c2cccc(-c3ccco3)c2)C1 (centres undefined)	5.8
O=C(Nc1ccc(Cl)cc1)C1CN(C(=O)c2cncc(-c3ccco3)c2)CC(F)(F)C1 (centres undefined)	3.5
O=C(Nc1ccc(Cl)cc1)C1CCCN(C(=O)c2cc(-c3ccco3)ncn2)C1 (centres undefined)	15.3
O=C(Nc1ccc(Cl)cc1)C1CCCN(C(=O)c2cnc(-c3ccco3)s2)C1 (centres undefined)	5.8
O=C(Nc1ccc(Cl)cc1)C1CN(C(=O)c2cccc(-c3ncc[nH]3)c2)CC(F)(F)C1 (centres undefined)	5.5
CC(=O)N1CCN(C(=O)c2cccc(-c3ccco3)c2)CC1C(=O)Nc1ccc(Cl)cc1 (centres undefined)	21

These reach a lower IC50. Values come first.

IC50 [µM]	SMILES
0.92	O=C(Nc1ccc(Cl)cc1)C1CCCN(C(=O)c2cccc(-c3cc[nH]n3)c2)C1 (centres undefined)
0.37	Cn1cncc1-c1cccc(C(=O)N2CC(C(=O)Nc3ccc(Cl)cc3)CC(F)(F)C2)c1 (centres undefined)
0.8	O=C(c1cccc(-c2ccco2)c1)N1CCCC(F)(C(=O)Nc2ccc(Cl)cc2)C1 (centres undefined)
0.55	CC1(C(=O)Nc2ccc(Cl)cc2)CCCN(C(=O)c2cccc(-c3ccco3)c2)C1 (centres undefined)
3	O=C(Nc1ccc(Cl)cc1)C1CCCN(C(=O)c2cccc(-c3cn[nH]c3)c2)C1 (centres undefined)
2.9	O=C(Nc1ccc(Cl)cc1)C1CCCN(C(=O)c2cccc(-n3cccn3)c2)C1 (centres undefined)
0.81	O=C(c1cccc(-c2ccco2)c1)N1CCCC(COc2ccc(Cl)cc2)C1 (centres undefined)
0.68	O=C(Nc1ccc(Cl)cc1)C1CN(C(=O)c2cccc(-n3cccn3)c2)CC(F)(F)C1 (centres undefined)
0.53	O=C(Nc1ccc(Cl)cc1)C1CN(C(=O)c2cc(F)cc(-c3ccncc3)c2)CC(F)(F)C1 (centres undefined)
0.55	O=C(Nc1ccc(Cl)cc1)C1CN(C(=O)c2cccc(-c3ccncc3)c2)CC(F)(F)C1 (centres undefined)
3	O=C(Nc1ccc(Cl)cc1)C1CN(C(=O)c2cccc(-c3ncccn3)c2)CC(F)(F)C1 (centres undefined)
0.64	O=C(Nc1ccc(Cl)cc1)C1CCCN(C(=O)c2cccc(-c3ccco3)c2)C1 (centres undefined)

Tested on: Liver
Experiment: Half life in CD-1 mouse liver microsomes at 1 uM in presence of NADPH by LC-MS/MS analysis
Assay type: ADME, microsome
Settings: not given
Method in brief: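 Half-life measured by incubation in mouse liver microsomes.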

SMILES	t1/2 [min]
CN(C)C1CC(C(=O)Nc2ccc(Cl)cc2)CN(C(=O)c2cccc(-c3ccco3)c2)C1 (centres undefined)	3.3
O=C(Nc1ccc(Cl)cc1)C1CN(C(=O)c2cncc(-c3ccco3)c2)CC(F)(F)C1 (centres undefined)	3

The next lines start with the values.

t1/2 [min]	SMILES
3.4	O=C(Nc1ccc(Cl)cc1)C1CCCN(C(=O)c2cccc(-c3cc[nH]n3)c2)C1 (centres undefined)
16	Cn1cncc1-c1cccc(C(=O)N2CC(C(=O)Nc3ccc(Cl)cc3)CC(F)(F)C2)c1 (centres undefined)
2.8	O=C(c1cccc(-c2ccco2)c1)N1CCCC(F)(C(=O)Nc2ccc(Cl)cc2)C1 (centres undefined)
0.84	CC1(C(=O)Nc2ccc(Cl)cc2)CCCN(C(=O)c2cccc(-c3ccco3)c2)C1 (centres undefined)
5.6	O=C(Nc1ccc(Cl)cc1)C1CCCN(C(=O)c2cccc(-c3cn[nH]c3)c2)C1 (centres undefined)
1.7	O=C(Nc1ccc(Cl)cc1)C1CCCN(C(=O)c2cccc(-n3cccn3)c2)C1 (centres undefined)
1.8	O=C(c1cccc(-c2ccco2)c1)N1CCCC(COc2ccc(Cl)cc2)C1 (centres undefined)
4.8	O=C(Nc1ccc(Cl)cc1)C1CN(C(=O)c2cccc(-n3cccn3)c2)CC(F)(F)C1 (centres undefined)
6.9	O=C(Nc1ccc(Cl)cc1)C1CN(C(=O)c2cc(F)cc(-c3ccncc3)c2)CC(F)(F)C1 (centres undefined)
7.8	O=C(Nc1ccc(Cl)cc1)C1CN(C(=O)c2cccc(-c3ccncc3)c2)CC(F)(F)C1 (centres undefined)
11.9	O=C(Nc1ccc(Cl)cc1)C1CN(C(=O)c2cccc(-c3ncccn3)c2)CC(F)(F)C1 (centres undefined)
1.6	O=C(Nc1ccc(Cl)cc1)C1CCCN(C(=O)c2cccc(-c3ccco3)c2)C1 (centres undefined)

Tested on: not listed separately
Experiment: Thermodynamic aqueous solubility of the compound in water by nitrogen detection method
Assay type: physicochemical
Settings: buffer
Method in brief: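 Thermodynamic solubility in water, reported in μg/mL.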

Therm_solubility [µg/mL]	SMILES
14.9	Cn1cncc1-c1cccc(C(=O)N2CC(C(=O)Nc3ccc(Cl)cc3)CC(F)(F)C2)c1 (centres undefined)
23	O=C(Nc1ccc(Cl)cc1)C1CN(C(=O)c2cccc(-n3cccn3)c2)CC(F)(F)C1 (centres undefined)
9.8	O=C(Nc1ccc(Cl)cc1)C1CN(C(=O)c2cc(F)cc(-c3ccncc3)c2)CC(F)(F)C1 (centres undefined)
23.1	O=C(Nc1ccc(Cl)cc1)C1CN(C(=O)c2cccc(-c3ccncc3)c2)CC(F)(F)C1 (centres undefined)
75.4	O=C(Nc1ccc(Cl)cc1)C1CN(C(=O)c2cccc(-c3ncccn3)c2)CC(F)(F)C1 (centres undefined)
13.4	O=C(Nc1ccc(Cl)cc1)C1CCCN(C(=O)c2cccc(-c3ccco3)c2)C1 (centres undefined)

Tested on: Liver
Experiment: Drug metabolism in CD-1 mouse liver microsomes assessed as oxidative metabolism at 20 uM after 3 mins in presence of NADPH by LC-MS/MS analysis
Assay type: ADME, microsome
Settings: 0.05 h

Drug metabolism	SMILES
Metabolite_Detected	O=C(Nc1ccc(Cl)cc1)C1CCCN(C(=O)c2cccc(-c3ccco3)c2)C1 (centres undefined)

Species on record: Homo sapiens
Experiment: Inhibition of Rho/MRTF/SRF pathway in human primary dermal fibroblasts assessed as inhibition of TGF-beta-stimulated ACTA2 gene expression by measuring ACTA2 mRNA level at 10 uM after 24 hrs by qRT-PCR method relative to control
Set-up: scale not given: the % may be the effect or the level left
Settings: not given
Method in brief: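 Primary human dermal fibroblasts stimulated with TGF-β and treated with compound at 10 μM for 24 h. ACTA2 mRNA was measured by qPCR and expressed as percent of control, mean of n=3.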

Activity [%]	SMILES
110	Cn1cncc1-c1cccc(C(=O)N2CC(C(=O)Nc3ccc(Cl)cc3)CC(F)(F)C2)c1 (centres undefined)
73	O=C(Nc1ccc(Cl)cc1)C1CCCN(C(=O)c2cccc(-c3cn[nH]c3)c2)C1 (centres undefined)
140	O=C(Nc1ccc(Cl)cc1)C1CN(C(=O)c2cccc(-n3cccn3)c2)CC(F)(F)C1 (centres undefined)
14	O=C(Nc1ccc(Cl)cc1)C1CN(C(=O)c2cc(F)cc(-c3ccncc3)c2)CC(F)(F)C1 (centres undefined)
31	O=C(Nc1ccc(Cl)cc1)C1CN(C(=O)c2cccc(-c3ccncc3)c2)CC(F)(F)C1 (centres undefined)
65	O=C(Nc1ccc(Cl)cc1)C1CN(C(=O)c2cccc(-c3ncccn3)c2)CC(F)(F)C1 (centres undefined)
37	O=C(Nc1ccc(Cl)cc1)C1CCCN(C(=O)c2cccc(-c3ccco3)c2)C1 (centres undefined)

Tested on: not listed separately
Experiment: AUC (0 to 7 hrs) in CD-1 mouse at 10 mg/kg, ip administered as single dose by LC-MS/MS analysis
Assay type: ADME, organism-based
Set-up: dose 10 mg/kg, time < 7 hr, route intraperitoneal
Settings: in vivo
Method in brief: (§1)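 Mice dosed once, by intraperitoneal injection at 10 mg/kg or by oral gavage at 20 mg/kg. AUC is estimated from the plasma concentration curve over 0–7 h and is expressed as hr.ng/mL.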

AUC(0-t) at 7 h [ng·h/mL]	SMILES
26700	O=C(Nc1ccc(Cl)cc1)C1CN(C(=O)c2cc(F)cc(-c3ccncc3)c2)CC(F)(F)C1 (centres undefined)
15300	O=C(Nc1ccc(Cl)cc1)C1CN(C(=O)c2cccc(-c3ccncc3)c2)CC(F)(F)C1 (centres undefined)
1200	O=C(Nc1ccc(Cl)cc1)C1CCCN(C(=O)c2cccc(-c3ccco3)c2)C1 (centres undefined)

Tested on: not listed separately
Experiment: AUC (0 to 7 hrs) in CD-1 mouse at 20 mg/kg, po administered via gavage as single dose by LC-MS/MS analysis
Assay type: ADME, organism-based
Set-up: time < 7 hr, dose 20 mg/kg, route oral
Settings: in vivo
Method in brief: as §1

AUC(0-t) at 7 h [ng·h/mL]	SMILES
36400	O=C(Nc1ccc(Cl)cc1)C1CN(C(=O)c2cc(F)cc(-c3ccncc3)c2)CC(F)(F)C1 (centres undefined)
33700	O=C(Nc1ccc(Cl)cc1)C1CN(C(=O)c2cccc(-c3ccncc3)c2)CC(F)(F)C1 (centres undefined)

Tested on: not listed separately
Experiment: Plasma concentration in CD-1 mouse at 10 mg/kg, ip or 20 mg/kg, po administered via gavage as single dose measured at 0.5 hrs post dose by LC-MS/MS analysis
Assay type: ADME, organism-based
Settings: not given
Method in brief: (§2)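 Plasma concentration in μM after a single dose in mice (IP 10 mg/kg or PO gavage 20 mg/kg), sampled at 0.5 h and at 7 h post-dose.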

concentration at 0.5 h [µM]	SMILES
13.2	O=C(Nc1ccc(Cl)cc1)C1CN(C(=O)c2cc(F)cc(-c3ccncc3)c2)CC(F)(F)C1 (centres undefined)
14.4	O=C(Nc1ccc(Cl)cc1)C1CN(C(=O)c2cccc(-c3ccncc3)c2)CC(F)(F)C1 (centres undefined)

Tested on: not listed separately
Experiment: Plasma concentration in CD-1 mouse at 10 mg/kg, ip or 20 mg/kg, po administered via gavage as single dose measured at 7 hrs post dose by LC-MS/MS analysis
Assay type: ADME, organism-based
Settings: not given
Method in brief: as §2

concentration at 7 h [µM]	SMILES
1.3	O=C(Nc1ccc(Cl)cc1)C1CN(C(=O)c2cc(F)cc(-c3ccncc3)c2)CC(F)(F)C1 (centres undefined)
2.4	O=C(Nc1ccc(Cl)cc1)C1CN(C(=O)c2cccc(-c3ccncc3)c2)CC(F)(F)C1 (centres undefined)

Tested on: Mus musculus
Experiment: Antifibrotic activity in C57BL/6 mouse bleomycin-induced dermal fibrosis model assessed as inhibition of dermal thickness at 50 mg/kg, po qd for 2 weeks by Masson's trichrome staining based microscopic method relative to control
Assay type: functional
Settings: C57BL/6, po, 336 h
Method in brief: (§3)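 Three groups of mice (n=8) dosed daily for 14 days. The groups were: intracutaneous PBS; intracutaneous bleomycin plus vehicle by oral gavage; intracutaneous bleomycin plus test compound at 50 mg/kg by oral gavage. Read-outs were dermal thickness and skin hydroxyproline content. Each is given as the reduction of the bleomycin-induced increase.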

SMILES	inhibition in vivo at 50 mg/kg [%]
O=C(Nc1ccc(Cl)cc1)C1CN(C(=O)c2cccc(-c3ccncc3)c2)CC(F)(F)C1 (centres undefined)	55

Tested on: Mus musculus
Experiment: Antifibrotic activity in C57BL/6 mouse bleomycin-induced dermal fibrosis model assessed as inhibition ofhydroxyproline content at 50 mg/kg, po qd for 2 weeks relative to control
Assay type: functional
Settings: C57BL/6, po, 336 h
Method in brief: as §3

SMILES	inhibition in vivo at 50 mg/kg [%]
O=C(Nc1ccc(Cl)cc1)C1CN(C(=O)c2cccc(-c3ccncc3)c2)CC(F)(F)C1 (centres undefined)	62
